Source: PubChem BioAssay (Broad Institute)
CaV13 FRET inh = Disruptors of the CACNA1D IQ motif to Ca2+-dependent inactivation inhibitor domain association, primary screening, Förster resonance energy transfer in intact living …; HEK cells, CFP/YFP FRET ICDI-IQ, plate reader, 10 min; percent FRET-ratio fall versus neutral wells; 0.098% of 340,000 active; inhibition, % at 12.3 µM;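 active = mean replicate inhibition of at least 30% and at least 1% of replicates passing that level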
CFTR F508del cor = F508del CFTR correction, initial screen, CFBE line, single point | CFBE cells, YFP halide quenching; stimulated with forskolin plus potentiator P3; % fluorescence drop versus neutral controls | activity (quench increase), % at 7.58 µM | 0.36% of 350,000 active;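 active = mean added fluorescence quench of at least 8% versus neutral control, with both replicates also reaching 8%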;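 note: cells transiently co-express mutant CFTR-F508del with the halide-sensitive YFP; corrector assay measuring rescue of mutant channel to the surface after 24 h compound exposure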
Cneo AK release = Cryptococcus neoformans cell lysis inducers, primary screen, AK release luminescence, single concentration. C. neoformans lysis, adenylate kinase release luminescence, 4 h; normalised: neutral wells 0, clomiphene wells 100. lysis activity, % at 15 µM. 0.2% of 360,000 active. AID 651654, 2012;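 active = mean lysis activity across replicates of at least 80%, whatever share of replicates individually reach that level; inactive = mean lysis activity below 80%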
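Test system: log-phase Cryptococcus neoformans yeast cells. Input: 5 × 10^6 yeast cells/mL. Medium: fresh YPD growth medium. Doses: single dose. Incubation: static 4 h at 37 °C with compound, 1 h detection. Measured by: luminescent adenylate kinase detection reagent. Read-out: signal increase indicating cell lysis. Benchmarks: Clomiphene.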
Ecoli rRNA inh = reduced GFP signal of wild-type E. coli, primary screen, bacterial rRNA inhibitor project, GFP/RFP fluorescence, OD600, single point; E. coli WT GFP vs humanized-ribosome RFP mutants, 24 h; hits give low values; DMSO median 0, no signal -100; GFP signal change (wild-type ribosome), % (concentration not given with the values); 1.6% of 350,000 active;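 active = significant combined selectivity score with lowered wild-type GFP, culture density cut under 30%, mutant RFP and density less affected; inactive = any of these conditions unmet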
A number is an active result; n = inactive; x = not tested or not shown. Hits are enriched below; roughly 1.7% of the tested compounds scored in any of these assays.

SMILES | CaV13 FRET inh | CFTR F508del cor | Cneo AK release | Ecoli rRNA inh
COc1ccc(CNCc2cccc(Oc3ccccc3)c2)cc1 | n | n | n | -25
COc1ccccc1-c1ccc(SCC(=O)NCCc2ccccc2)nn1 | n | n | n | -32
C[C@H]1CN(C)C(=O)c2cc(N(C)C)ccc2O[C@@H]1CN(C)S(C)(=O)=O | x | x | x | n
COc1ccc2c(c1)Sc1ccccc1N2 | n | n | x | n
COc1ccc(CCNc2c3ccccc3nc3ccccc23)cc1OC | n | 10 | n | n
C[C@@H]1CCCCO[C@H](CN(C)C)[C@@H](C)CN([C@H](C)CO)C(=O)c2cc(NC(=O)Nc3ccc(F)cc3)ccc2O1 | x | n | n | n
O=C(NN=Cc1ccc2c(c1)OCO2)NN=Cc1ccc2c(c1)OCO2 | n | n | n | -21.4
O=C(NCC(c1cccs1)N1CCOCC1)c1ccc(OCc2ccccc2)cc1 (stereo not drawn) | n | 9.1 | n | n
O=C(c1cc(Cl)nc2ccccc12)N(Cc1nnc(-c2ccc(Cl)cc2)o1)C1CC1 | n | n | x | -27
Cn1c(=O)c2c(nc(N3CCc4ccccc4C3)n2C)n(C)c1=O | n | n | n | -22
Cc1nc2c(C#N)c[nH]n2c(=O)c1Cc1ccccc1 | n | n | n | -22
Cc1ccc2nc(-c3cccnc3)c(Nc3ccccc3C)n2c1 | n | n | n | n
CCC(=O)N1CC2(C1)[C@H](c1ccc(-c3ccc(F)cc3)cc1)[C@@H](CO)N2S(C)(=O)=O | x | n | x | n
Cc1cccc2nc(-c3cccnc3)c(NCCC(C)C)n12 | n | n | x | n
C[C@H]1CN([C@@H](C)CO)C(=O)c2cc(-c3ccccc3F)cnc2O[C@H]1CN(C)C(=O)c1cnccn1 | x | n | n | n
Clc1ccccc1N1CCN(Cc2c[nH]c3ccccc23)CC1 | n | n | n | -45
CCN(c1ccccc1)S(=O)(=O)c1ccc(Cl)c(NC(=O)CSc2n[nH]c(N)n2)c1 | n | x | x | -19.5
COc1ccc(NC(=O)N2CCC3(CC2)CN(C(C)=O)[C@H](CO)c2[nH]c4cc(OC)ccc4c23)cc1 | x | n | x | n
C=CCN1C(=O)[C@]2(O[C@H](CCn3cc([C@H](O)c4ccccc4)nn3)[C@@H]([Si](C)(C)c3ccc(OC)cc3)[C@@H]2C)c2cc(N3CCC3=O)ccc21 | x | n | n | x
CCCN1C(=O)c2ccc(C(=O)Nc3ccccc3C(=O)O)cc2C1=O | n | n | n | -21
COc1cc2c(cc1OC)C(c1ccc3c(c1)Cc1ccccc1-3)OC(=O)C2 (stereo not drawn) | n | n | n | -22.6
Cc1[nH][nH]c(=O)c1C(c1c(C)[nH][nH]c1=O)c1cn(Cc2ccc(F)cc2)c2ccccc12 | x | x | n | x
O=C(CC1(c2ccc(Cl)cc2)C2CC3CC(C2)CC1C3)NCCO (stereo not drawn) | n | n | x | -42
O=C(O)c1[nH]c2ccccc2c1C(c1cc(Br)ccc1O)c1c(C(=O)O)[nH]c2ccccc12 | 144 | n | n | n
CCC(=O)Nc1ccc2c(c1)C(=O)N(C)C[C@@H](OC)[C@@H](C)CN(C(=O)c1ccncc1)[C@@H](C)CO2 | x | n | n | n
SMILES | CaV13 FRET inh | CFTR F508del cor | Cneo AK release | Ecoli rRNA inh
CC(=O)N(c1ccccc1)c1c(F)c(F)c(F)c(F)c1F | n | x | n | x
C[C@@H]1CCCCO[C@@H](CN(C)CC2CC2)[C@@H](C)CN([C@H](C)CO)C(=O)c2cc(NC(=O)c3ccncc3)ccc2O1 | x | n | n | n
C[C@H]1CN([C@@H](C)CO)C(=O)c2cc(NC(=O)Cc3cn(C)c4ccccc34)ccc2O[C@H]1CN(C)S(=O)(=O)c1cn(C)cn1 | x | n | n | n
Cc1nc2nc(-c3ccccc3)cn2nc1C | n | n | n | -26
C[C@H]1CCCCO[C@@H](CN(C)C(=O)Nc2ccccc2)[C@@H](C)CN([C@@H](C)CO)C(=O)c2cc(NS(=O)(=O)c3ccc(F)cc3)ccc2O1 | x | x | x | n
COCC#Cc1ccc2c(c1)O[C@@H](CN(C)C(=O)C1CCC1)[C@H](C)CN([C@H](C)CO)S2(=O)=O | x | n | n | n
CCCN1[C@@H]2c3ccc(-c4ccccc4F)c(=O)n3C[C@@H]2[C@@H](CO)[C@@H]1C(=O)NC1CCC1 | x | n | n | n
O=C(N/N=C/c1ccccc1)c1cc(-c2ccc3c(c2)OCO3)n[nH]1 | n | n | n | -20.1
Cc1cc(C)nc(-n2nc(C)c3c(C(F)(F)F)cc(=O)[nH]c32)n1 | n | x | n | n
O=C(CSC1=NNC(c2ccccn2)S1)Nc1ccccc1 (stereo not drawn) | n | 11 | n | -19
CC[C@@]1(O)C(=O)OCc2c1cc1n(c2=O)Cc2cc3c(N)cccc3nc2-1 | n | n | n | n
COc1ccccc1CN(C)CC(=O)Nc1ccc(Cl)cc1C(F)(F)F | n | x | x | -34
O=Cc1[nH]c2ccccc2c1N(C(=O)CCl)c1ccc([N+](=O)[O-])cc1 | n | n | n | -55.5
CCC(=O)N1[C@@H](CO)[C@@H](c2ccc(-c3ccccc3OC)cc2)C12CN(C(C)=O)C2 | x | n | x | n
COc1nc(NCCc2ccc(OC)c(OC)c2)nc(OC)n1 | n | x | n | x
O=C(C[C@@H]1CC[C@@H]2[C@H](COC[C@@H](O)CN2Cc2ccccc2F)O1)NC1CCC1 | x | n | n | n
COc1ccccc1CN(C)C[C@@H]1OCc2ccccc2-c2c(n(C)c3ccccc23)C(=O)N([C@H](C)CO)C[C@H]1C | x | x | x | n
COc1ccccc1-c1ccc(SCc2ccccc2)nn1 | n | n | x | -33
CNC[C@@H]1Oc2c(NC(=O)C3CCOCC3)cccc2C(=O)N([C@@H](C)CO)C[C@@H]1C | x | n | n | n
O=C(CSC1=NNC(c2ccccn2)S1)Nc1cccc(Cl)c1 (stereo not drawn) | n | n | n | n
CCOC(=O)CCCc1ccc(/C(C)=N/NC(N)=S)cc1 | n | n | x | -44
C=C(C)Cn1c(SCCN2CCOCC2)nc2c1c(=O)[nH]c(=O)n2C | n | x | n | x
O=[N+]([O-])c1ccc(N/N=C/c2ccccc2O)cc1 | n | n | n | -19
CN(C)c1cccc2c1c(NC(=O)Nc1ccc(Cl)cc1Cl)nn2C | n | n | x | n
CC(OC(=O)c1ccc(Cl)nc1)C(=O)NC(C)(C)C (stereo not drawn) | n | 10.2 | x | n
S=C(NCc1ccco1)N/N=C/c1ccc(Cl)cc1 | n | x | x | -38.7
O=[N+]([O-])c1ccc(NN=Cc2ccc(O)cc2O)nc1 | n | n | n | -22
O=C(C[C@H]1CC[C@@H]2[C@H](COC[C@@H](O)CN2C(=O)c2ccc(F)cc2)O1)Nc1ccc(-c2ccccc2)cc1 | x | n | n | n
Cc1ccc(OCCn2c(=S)[nH]c3ccccc32)c(C(C)C)c1 | n | n | 96.6 | n
NNC(=O)CSCc1nc(-c2ccc(Cl)cc2)cs1 | n | n | n | -27.4
